Assay outcomes: PubChem, several laboratories
An excerpt weighted towards active compounds, which were near 4.7% of everything screened.
Cl transport mod – KCC2 (human) Cl- transport modulation. Q9H2X9. KCC2 cells, thallium flux FluoZin-2 fluorescence. B-score of Tl+ flux slope (higher = more flux/activation; lower = inhibition) at 10 µM. 2.2% of 190,000 active;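 active = thallium flux slope and its plate-corrected score both differing from the plate sample mean at a set confidence after two filtering rounds, in either direction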;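 also: slope of fluorescence scaled to starting intensity during 10 to 20 s after thallium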
RGS4 pot – RGS4 potentiation or activation. AID 463111. HEK293 M3R/inducible RGS4, carbachol calcium flux Fluo4; active compounds read low. B-score at 10 µM. 0.92% of 310,000 active;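 active = B-score of the integrated calcium signal more than 4 SD below the library mean, with starting fluorescence not abnormally high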;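 also: negative B-score means reduced calcium response which marks RGS4 activation or potentiation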
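test system = HEK293 cells with stable M3R and inducible RGS4 | schedule = recording 10 s baseline at 1 Hz, 100 s post-agonist | technique = Fluo4-AM (2 µM) calcium-flux fluorescence, kinetic read | measure = Agonist-evoked peak-minus-minimum fluorescence over baseline, integrated ratio, B score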
MrgX1 ag – activates human MrgX1 receptor signaling | 0.44% of 310,000 active | AID 588627 | MrgX1-HEK293 cells, Fluo-4 calcium fluorescence, agonist mode; active compounds read high | B-score at 10 µM;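 active = calcium response B-score plate-corrected fluorescence ratio at least 3 library SD, with starting fluorescence B-score inside 5 SD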
Target sequence (Q96LB2 whole entry, looked up): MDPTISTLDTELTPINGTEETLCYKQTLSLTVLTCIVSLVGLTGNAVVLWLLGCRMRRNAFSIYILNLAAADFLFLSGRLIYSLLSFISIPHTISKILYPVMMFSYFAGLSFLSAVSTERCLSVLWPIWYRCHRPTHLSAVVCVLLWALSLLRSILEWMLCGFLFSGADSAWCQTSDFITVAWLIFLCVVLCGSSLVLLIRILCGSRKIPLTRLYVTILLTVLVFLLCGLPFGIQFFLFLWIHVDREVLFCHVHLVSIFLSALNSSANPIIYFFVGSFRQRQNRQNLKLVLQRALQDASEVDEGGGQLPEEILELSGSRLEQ
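System: HEK293 cells stably expressing human MrgX1 receptor; Dosing: test compound in the initial addition of three; Schedule: overnight plating, then 30 min 37 °C plus 30 min room-temperature dye loading; Detection: kinetic calcium dye fluorescence, Fluo-4 NW; Controls: per-plate positive and negative controls for Z′ factor.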
MrgX1 PAM – human MrgX1 positive allosteric modulation, primary screen | MrgX1-HEK293, Fluo-4 calcium flux, FDSS; active compounds read high | B-score at 10 µM | 0.63% of 310,000 active | AID 588675;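 active = plate-corrected calcium response at least 3 library SD above typical, normal starting fluorescence, not activating the receptor alone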;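 also: compound read alongside a low EC10 to EC30 dose of BAM8-22 agonist; peak minus trough fluorescence over baseline measured at the second addition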
RGS4 block – inhibitors of human RGS4 | HEK293 M3R/RGS4 inducible, Fluo-4 calcium flux; active compounds read high; triggered by carbachol at its EC20 | B-score at 10 µM | P49798 | AID 463165 | 0.45% of 310,000 active;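 active = B-score, a plate-corrected calcium signal, over three deviations above library mean, with baseline fluorescence within five deviations of library mean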;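 also: RGS4 expression induced by doxycycline in cells with stable M3 receptor; B-score is computed from the integrated fluorescence ratio over baseline after carbachol; higher B-score means a larger calcium signal and so more RGS4 inhibition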
Target sequence (P49798 whole entry, looked up): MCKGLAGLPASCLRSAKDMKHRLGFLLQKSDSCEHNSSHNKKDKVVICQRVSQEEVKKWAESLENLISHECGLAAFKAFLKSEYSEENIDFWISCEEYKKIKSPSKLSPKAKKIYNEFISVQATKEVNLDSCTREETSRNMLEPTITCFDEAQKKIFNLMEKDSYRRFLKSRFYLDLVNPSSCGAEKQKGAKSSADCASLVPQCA
MrgX1 antag – human MrgX1 receptor antagonism, primary screen | Q96LB2 | MRGX1-HEK293 calcium flux, Fluo-4, BAM8-22 antagonism; active compounds read low | B-score at 10 µM | 1.3% of 310,000 active | AID 588676;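 active = calcium-response B-score plate-corrected more than 3 library SD below zero, starting fluorescence within 5 deviations, no agonist response on first addition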;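 also: peak minus trough fluorescence over baseline after final BAM8-22 challenge near maximal dose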
MrgX1 ag confirm – human MrgX1 agonism, re-confirmation screen; AID 602412; activation, % at 10 µM; MrgX1-HEK293, Fluo-4 calcium fluorescence, FDSS; 78% of 600 active; shares compounds with MrgX1 ag;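 active = calcium signal rise, corrected for plate position, at least 3 library SD high, with starting brightness within 5 such deviations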
HEK293 Ca flux – counter-screen for MrgX1 antagonists: effect in parental HEK293 cells. shares compounds with MrgX1 antag. Fluo-4 calcium fluorescence, FDSS. fluorescence ratio F(max-min)/F0 at 10 µM. 2% of 4,000 active;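 active = duplicate-averaged calcium fluorescence ratio at least three times the standard deviation of buffer wells, a nonspecific response in parental cells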
HEK293 Ca counter – activity in parental HEK293 cells without MrgX1 | parental HEK293 calcium flux, Fluo-4 fluorescence ratio; active compounds read high | fluorescence ratio F(max-min)/F0 at 10 µM | shares compounds with MrgX1 antag | 0.4% of 4,000 active;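 active = calcium fluorescence ratio, averaged over duplicates, at least 3 SD of the buffer-well ratio, meaning a nonspecific response in receptor-free cells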;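 also: untransfected parental HEK293 lacking MrgX1 used as counterscreen for MrgX1 allosteric activators; fluorescence change taken during the second addition on a kinetic imager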
HEK293 Ca cntr2 – MrgX1 activator counter-screen hit in parental HEK293 cells; fluorescence ratio F(max-min)/F0 at 10 µM; 8.7% of 4,000 active; AID 624115; shares compounds with MrgX1 antag; Fluo-4 calcium fluorescence (FDSS); active compounds read high;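 active = calcium fluorescence ratio at least three times the spread of buffer wells, meaning a non-specific response in parental cells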
* hit, by the source's call; i = inactive; · = no result given.

SMILES	Cl transport mod	RGS4 pot	MrgX1 ag	MrgX1 PAM	RGS4 block	MrgX1 antag	MrgX1 ag confirm	HEK293 Ca flux	HEK293 Ca counter	HEK293 Ca cntr2
CC1CN(c2nn3c(=O)c4ccccc4nc3c3ccccc23)CC(C)O1 (centres undefined)	-1.7	i	i	i	i	i	·	·	·	·
COc1ccc(S(=O)(=O)N(C)c2ccc(C(=O)Nc3cccnc3)cc2)cc1	·	i	i	i	i	i	·	·	·	·
CCN1C(=O)/C(=C/c2ccc(N3CCCC3)cc2)NC1=S	4.1	i	70*	i	i	i	i	0.02*	i	251*
Cc1ccc(N2C=Nc3ccc(C)c4nc(C)cc2c34)cc1	·	i	28*	i	i	i	98%*	i	i	i
COc1ccc(CN(C)C(=O)c2ccc(NS(=O)(=O)c3ccc(C)c([N+](=O)[O-])c3)cc2)c(OC)c1OC	·	i	i	i	i	i	·	·	·	·
COC(=O)c1ccc(Cn2nnc3c(=O)[nH]c(C4CCCN(S(=O)(=O)c5cccc(Cl)c5)C4)nc32)cc1 (centres undefined)	·	i	i	i	i	i	·	·	·	·
CCC1(C)Cc2ccccc2-c2nc(NCCO)n(-c3ccc(C)cc3)c(=O)c21 (centres undefined)	0.37	i	39*	i	i	i	173%*	i	i	56*
O=C(Nc1ccc(Br)cc1Cl)c1ccc2c(=O)n3c(nc2c1)CCC3	·	i	55*	i	i	i	468%*	i	i	102*
O=C1NC(Nc2ccccn2)(C(F)(F)F)C(=O)N1c1ccc(F)cc1 (centres undefined)	0.89	i	32*	i	i	i	207%*	i	i	54*
O=C1CSc2ccc(C(=O)NCCC3=CCCCC3)cc2N1	·	i	119*	i	i	i	i	i	i	i
CCOc1ccc(/C=C2\SC(=S)N(N3C(=O)C4CC4C3=O)C2=O)cc1 (centres undefined)	0.54	i	i	i	i	i	·	·	·	·
N#CCc1ccc(NC(=O)c2cc(S(=O)(=O)N3CCOCC3)ccc2Cl)cc1	·	i	i	i	i	i	·	·	·	·
CCC(C)n1c(=N)c(C#N)cc2c(=O)n3ccccc3nc21 (centres undefined)	-1.2	i	26*	i	i	i	i	i	i	i
O=C1CC(c2ccc(O)c(O)c2)Oc2c1ccc(O)c2O (centres undefined)	0.28	·	i	i	·	i	·	·	·	·
O=C(CNCC1CCCCC1)Nc1ccc(OC(F)(F)F)cc1	0.52	i	106*	i	i	i	416%*	i	i	52*
CCCc1ccc(OCc2ccc(C(=O)N3CCCC3)o2)cc1	·	i	i	i	i	i	·	·	·	·
CCc1ccc(C(=O)C(C)OC(=O)Cc2n[nH]c(=O)c3ccccc23)cc1 (centres undefined)	·	i	i	i	i	i	·	·	·	·
Cc1cc(SCC(=O)Nc2ccc(O)cc2)n2nc(C)c(-c3ccccc3)c2n1	-1.4	i	i	i	i	i	·	·	·	·
O=C(NC(=S)NNC(=O)c1ccco1)c1ccc(Br)cc1	·	i	135*	i	i	i	543%*	i	i	98*
Cc1ccc(S(=O)(=O)N(Cc2cccc(F)c2)C(=O)N2CCN(C)CC2)cc1	·	i	i	i	i	i	·	·	·	·
O=C(NC(=S)NNC(=O)c1cccs1)c1ccccc1	·	i	132*	i	i	i	547%*	i	i	107*
CC(C)OC(=O)CSc1nnc(-c2ccncc2)n1N	·	i	41*	i	i	i	i	i	i	i
Cc1ccc(-c2cc3ccccc3nc2N)cc1	·	i	43*	i	i	i	220%*	i	i	i
C=CCNc1ncnc2c1[nH]c1ccc(Cl)cc12	0.49	i	65*	i	i	i	353%*	i	i	59*
COc1ccc(/C=C/C(=O)Nc2nc(C)c(C(=O)N(C)C)s2)cc1OC	0.38	i	i	i	i	i	·	·	·	·
SMILES	Cl transport mod	RGS4 pot	MrgX1 ag	MrgX1 PAM	RGS4 block	MrgX1 antag	MrgX1 ag confirm	HEK293 Ca flux	HEK293 Ca counter	HEK293 Ca cntr2
O=C(O)Cc1sc(Nc2ccc(F)cc2)nc1-c1cccs1	·	i	32*	i	i	i	i	i	i	i
CC(C)(C)c1cc(C(c2cccnc2)N2CCN(CCO)CC2)cc(C(C)(C)C)c1O (centres undefined)	-0.12	i	32*	i	i	i	263%*	i	i	53*
COc1ccccc1Nc1nnc(SCC2CCCCO2)s1 (centres undefined)	-0.41	i	i	i	i	i	·	·	·	·
C=CCN1CCN(C(=O)c2ccc3c(c2)OCO3)CC1	·	i	i	i	i	i	·	·	·	·
Cn1c2ccc(F)cc2c2nnc(SCCN3CCCCC3)nc21	·	i	·	·	i	·	·	·	·	·
CC1=NN(C(=O)COc2ccc(C)c(C)c2)C(O)(c2ccc(Cl)cc2)C1 (centres undefined)	0.18	i	i	i	i	i	·	·	·	·
Cc1cc(N2CCCCC2)nc(N)n1	0.00071	i	101*	i	i	i	520%*	i	i	123*
CN(CC(=O)NNC(=O)Cc1ccccc1F)S(=O)(=O)c1ccc(Cl)cc1	·	i	i	i	i	i	·	·	·	·
O=S(=O)(Nc1cccc(-c2ccc3nncn3n2)c1)c1cc(F)ccc1F	·	i	45*	i	i	i	204%*	i	i	i
CCn1ncc(-c2csc(N)n2)c1C	0.47	i	i	i	i	i	·	·	·	·
Cc1ccccc1C(=O)NNC(=S)NC(=O)c1cccs1	·	i	79*	i	i	i	651%*	i	i	130*
O=C(Cn1[nH]c(=O)c2ccccc2c1=O)NC1CCCCCC1	-0.38	i	i	i	i	i	·	·	·	·
O=C(COc1ccccc1/C=C1/NC(=O)NC1=O)Nc1ccccc1	0.024	i	i	i	i	i	·	·	·	·
O=C(Nc1ccccc1)/C(=C\c1ccc(F)cc1)NC(=O)c1ccco1	·	i	i	i	i	i	·	·	·	·
